For data set [1], the system named is Rattus norvegicus. The data set is described as follows: Antiinflammatory activity in albino rat assessed as inhibition of carrageenan-induced paw edema at 100 mg/kg, po administered 1 hr prior to carrageenan-challenge measured after 3 hrs relative to control. The data set is classed as functional. The gist of the method: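 Charles Foster albino rats of either sex (150–200 g, pregnant females excluded), six per group, dosed orally; 1 h later 0.2 mL of 1% carrageenan in 0.9% NaCl injected into right hind paw subplantar tissue. Paw volume read by plethysmometer at injection and 3 h later. Control group received carrageenan only. % inhibition = 1–Dt/Dc×100. Mean ± S.D.; one-way ANOVA with Tukey's test.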
For orientation: In the carrageenan paw model, swelling and tenderness develop within hours.

Data set [2] deals with HeLa. Put plainly: Cytotoxicity against human HeLa cells at 100 ug/ml […] by MTT assay. The data set is classed as cell-based. A general note: Tetrazolium dyes change colour on reduction, which living cells bring about.
In data set [3] the test system is BT-549. The data set is described as follows: Cytotoxicity against human BT549 cells at 100 ug/ml […] by MTT assay. The data set is classed as cell-based.

This is an account of results in ChEMBL document CHEMBL2375332, “Novel quinolone substituted thiazolidin-4-ones as anti-inflammatory, anticancer agents: design, synthesis and biological screening” (Eur J Med Chem, 2013).

SMILES strings stand for the structures.

As usually defined, the inhibition in vivo is the share of the control response that was lost under treatment. On to `Cc1cc(=O)[nH]c2cc(N3C(=O)CSC3c3cccc(Cl)c3)ccc12` (configuration not stated), for which the inhibition in vivo at 100 mg/kg in data set [1] stood at 23.3%. Further, the Activity amounted to 44.158% in data set [2] and 44.849% in data set [3].
On to `Cc1cc(=O)[nH]c2cc(N3C(=O)CSC3c3ccccc3Br)ccc12` (configuration not stated), for which the inhibition in vivo at 100 mg/kg in data set [1] is 14%. The Activity in data set [2] is recorded as 44.279%; in data set [3] it was 38.709%.
The corresponding values for `Cc1cc(=O)[nH]c2cc(N3C(=O)CSC3c3cccc(F)c3)ccc12` (configuration not stated) are 23.6%, 52.738% and 50.052%.
The corresponding values for `Cc1cc(=O)[nH]c2cc(N3C(=O)CSC3c3cccc(O)c3)ccc12` (configuration not stated) are 14.3%, 71.485% and 18.522%.
The corresponding values for `Cc1cc(=O)[nH]c2cc(N3C(=O)CSC3c3ccc(N(C)C)cc3)ccc12` (configuration not stated) are 13.3%, 33.267% and 29.327%.
In the case of `COc1ccc(C2SCC(=O)N2c2ccc3c(C)cc(=O)[nH]c3c2)cc1` (configuration not stated), in data set [1], the inhibition in vivo at 100 mg/kg was 21.4%. In addition, the results for the Activity in data set [2] and in data set [3] were 47.326% and 39.334%, respectively.
In the case of `Cc1cc(=O)[nH]c2cc(N3C(=O)CSC3c3cccnc3)ccc12` (configuration not stated), the inhibition in vivo at 100 mg/kg in data set [1] worked out at 6.81%. Further, the Activity in data set [2] stood at 34.851%; in data set [3] it was 29.032%.
Take `Cc1cc(=O)[nH]c2cc(N3C(=O)CSC3N3CCCCC3)ccc12` (configuration not stated): the inhibition in vivo at 100 mg/kg in data set [1] came out at 2.77%. In addition, the Activity in data set [2] is given as 29.394%; in data set [3], 31.949%.
Turning to `Cc1cc(=O)[nH]c2cc(N3C(=O)CSC3c3ccccc3[N+](=O)[O-])ccc12` (configuration not stated), the inhibition in vivo at 100 mg/kg in data set [1] is 24.1%. Moreover, the results for the Activity in data set [2] and in data set [3] were 28.316% and 44.953%, respectively.
For the compound `COc1ccc(C2SCC(=O)N2c2ccc3c(C)cc(=O)[nH]c3c2)cc1OC` (configuration not stated), the inhibition in vivo at 100 mg/kg in data set [1] turned out to be 20.6%. In addition, the results for the Activity in data set [2] and in data set [3] were 30.492% and 31.737%, respectively.
For `COc1cc(C2SCC(=O)N2c2ccc3c(C)cc(=O)[nH]c3c2)ccc1O` (configuration not stated), in that order: 12.4%, 41.028% and 54.11%.
Turning to `Cc1ccc(C2SCC(=O)N2c2ccc3c(C)cc(=O)[nH]c3c2)s1` (configuration not stated), the inhibition in vivo at 100 mg/kg in data set [1] was 15.8%. The results for the Activity in data set [2] and in data set [3] were 31.485% and 22.023%, respectively.
The corresponding values for `Cc1cc(=O)[nH]c2cc(N3C(=O)CSC3c3ccccc3O)ccc12` (configuration not stated) are 16.4%, 43.168% and 44.328%.
As for `Cc1cc(=O)[nH]c2cc(N3C(=O)CSC3/C=C/c3ccccc3)ccc12` (configuration not stated), the inhibition in vivo at 100 mg/kg in data set [1] was determined as 20.8%. Also, the Activity in data set [2] was 42.057%; in data set [3], 38.837%.
In the case of `Cc1cc(=O)[nH]c2cc(N3C(=O)CSC3c3ccc(F)cc3)ccc12` (configuration not stated), in data set [1], the inhibition in vivo at 100 mg/kg stood at 19%. For the same compound, the figures for the Activity in data set [2] and in data set [3] were 14.231% and 43.311%, respectively.
The corresponding values for `Cc1cc(=O)[nH]c2cc(N3C(=O)CSC3c3ccc(Br)s3)ccc12` (configuration not stated) are 24%, 33.267% and 52.34%.
`Cc1cc(=O)[nH]c2cc(N3C(=O)CSC3c3cccc(Br)c3)ccc12` (configuration not stated): in data set [1], the inhibition in vivo at 100 mg/kg is 22.7%. Moreover, the Activity in data set [2] was 56.633%; in data set [3] it was 40.062%.
The corresponding values for `Cc1cc(=O)[nH]c2cc(N3C(=O)CSC3c3ccco3)ccc12` (configuration not stated) are 5.16%, 41.188% and 49.658%.
For the compound `Cc1cc(=O)[nH]c2cc(N3C(=O)CSC3c3ccc(Br)o3)ccc12` (configuration not stated), the inhibition in vivo at 100 mg/kg in data set [1] was determined as 23.3%. Also, the values for the Activity in data set [2] and in data set [3] were 31.332% and 42.357%, respectively.
